# Assay outcomes from PubChem BioAssay.
# In the library only some 3% were active in any assay of this set; here they are far more common.
# UBC13 inh – blocks human UBC13 polyubiquitin chain formation; TR-FRET; AID 485273; P61088; actives 0.47% (n = 330,000); inhibition, % at 20 µM; in the data active = inhibition above about 45%, passing the limit was not always enough
# Apaf1 inhib – blocks human Apaf-1 apoptosome activity | actives 0.71% (n = 330,000) | reconstituted apoptosome caspase-3 activity, DEVD-Rh110 fluorescence | O14727 | inhibition, % at 20 µM; active = inhibition of at least 40% at 20 µM;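 note: plate controls were DMSO wells for no effect and DEVD-CHO caspase inhibitor wells for full effect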
#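 Material: reconstituted apoptosome with Apaf-1, cytochrome c, caspase-9, procaspase-3, dATP; medium: pH 7.5 Hepes buffer with CHAPS, BSA, DTT; also added: cytochrome c and DEVD-Rh110 substrate; timing: 30 min plus 50 min, RT; signal: Rh110 fluorescence intensity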
# SENP7 inh – SENP7 protease inhibition | actives 1.5% (n = 330,000) | AID 434973 | inhibition, % at 5 µM | recombinant SENP7, Z-RLRGG-aminoluciferin luminescence, 40 min | Q9BQF6;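 active = inhibition above about 50% at the single test dose, limit read from the data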;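 note: plate controls were DMSO with enzyme for no effect and no enzyme buffer wells for full effect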
# Target sequence (Q9BQF6 706-1050 limits assumed): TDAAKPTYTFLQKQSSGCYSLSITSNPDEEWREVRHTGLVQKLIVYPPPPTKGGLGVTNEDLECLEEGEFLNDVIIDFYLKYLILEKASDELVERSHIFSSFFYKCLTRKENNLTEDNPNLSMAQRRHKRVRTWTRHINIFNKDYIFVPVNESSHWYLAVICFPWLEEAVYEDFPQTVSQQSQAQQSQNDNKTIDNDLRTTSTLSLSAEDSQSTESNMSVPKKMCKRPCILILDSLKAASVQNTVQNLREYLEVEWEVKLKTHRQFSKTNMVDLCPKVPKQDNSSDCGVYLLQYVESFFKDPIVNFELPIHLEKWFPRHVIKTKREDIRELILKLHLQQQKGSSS
# SENP6 inh – blocks the human protease SENP6; Q9GZR1; actives 1.8% (n = 330,000); AID 2599; inhibition, % at 10 µM; Recombinant SENP6 catalytic domain, aminoluciferin luminescence;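 active = inhibition above about 50% at the single tested dose, limit read from the data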;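 note: plate controls were DMSO wells with enzyme for no effect and DMSO wells lacking enzyme for full effect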
# SENP8 block-1 – inhibitors of human SENP8 protease. Q96LD8. recombinant SENP8, Nedd8 substrate fluorescence. inhibition, % at 20 µM. actives 0.64% (n = 360,000). AID 602440; in the data active = inhibition mostly above about 40%, no sharp cut-off; inactive = mostly below about 27%
# Target sequence (Q96LD8 whole entry, looked up): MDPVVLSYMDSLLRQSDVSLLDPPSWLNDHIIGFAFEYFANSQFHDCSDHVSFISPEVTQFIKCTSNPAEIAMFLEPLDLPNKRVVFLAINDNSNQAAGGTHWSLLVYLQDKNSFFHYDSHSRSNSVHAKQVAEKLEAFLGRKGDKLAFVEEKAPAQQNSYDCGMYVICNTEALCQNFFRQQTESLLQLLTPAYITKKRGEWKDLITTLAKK
# SENP8 block-2 – SENP8 protease inhibition; Q96LD8; actives 1.2% (n = 330,000); purified SENP8, Z-RLRGG-aminoluciferin cleavage, luminescence; inhibition, % at 10 µM; AID 2540; in the data active = inhibition above about 50%
# Apaf-1 inh conf – Apaf-1 inhibition, single-dose confirmed; actives 25% (n = 1,800); reconstituted apoptosome, caspase-3 DEVD-Rh110 fluorescence; inhibition, % at 20 µM; shares compounds with Apaf1 inhib; AID 504614;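 active = mean inhibition of at least 40% at 20 µM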;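 note: plate controls were DMSO wells for no effect and DEVD-CHO caspase inhibitor control wells for full effect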
# Rh110 interf inh – counter-screen for Apaf-1 inhibitors: fluorescence interference | shares compounds with Apaf1 inhib | Rh110 fluorescence interference, quenched caspase reaction | activation (fluorescence interference), % at 20 µM | 1,800 tested, under 10 active;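 active = signal rise of 40% or more at 20 µM, treated as a fluorescence artifact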
# Apaf1 inh interf – Apaf-1 inhibitor counter-screen fluorescence artifact; shares compounds with Apaf1 inhib; fluorescence interference counterscreen, Apaf-1 assay format; IC50, µM; 460 tested, under 10 active; AID 588538; call rule not given here
# * marks the source's active call; other numbers are inactive results; ? = inconclusive; · = no result given; ! = not active in a repeat.
SMILES,UBC13 inh,Apaf1 inhib,SENP7 inh,SENP6 inh,SENP8 block-1,SENP8 block-2,Apaf-1 inh conf,Rh110 interf inh,others
Oc1ccccc1C=NNc1nc2ccccc2s1,·,·,·,·,-124,·,·,·,
CC(=O)c1cccc(-c2ccnc3c2CC(C(=O)Nc2ccccc2)O3)c1 (centres undefined),·,·,·,·,7,·,·,·,
CC1(c2nnnn2Cc2ccccc2)CCC(=O)N1Cc1ccc(F)cc1 (centres undefined),·,·,·,·,13,·,·,·,
Cc1nnc(N=c2ssnc2Cl)o1,-22,50*,-9,-4,38,-4,57*,5,Apaf1 inh interf=>100
CCOC(=O)C1CCN(c2cc3c(cc2NC(=O)c2ccccc2Cl)n(C)c(=O)n3C)CC1,10,21,4,12,-130,-3,·,·,
CCC(=O)NC(c1cccs1)c1ccc2cccnc2c1O (centres undefined),-25,-7,0,-15,9,0,·,·,
CSc1ccc(/C=C/C(=O)OCC(=O)NC2CCCCCC2)cc1,·,·,·,·,-486,·,·,·,
CCC(=O)N(c1nnc(SCC(=O)Nc2sccc2C(N)=O)s1)C1CC1,·,·,·,·,10,·,·,·,
CCc1cc2c(SCC(=O)N3CC(=O)Nc4ccccc43)ncnc2s1,-16,55*,-6,-18,-5,-8,20,7,
O=S1(=O)N[C@H](Cc2ccccc2)COc2cc(N3CC[C@H](O)C3)ccc21,·,·,·,·,17,·,·,·,
CCOC(=O)c1c(C)nc2c(c1-c1cc(OC)ccc1OC)C(=O)c1ccccc1-2,-5,-2,-7,1,23,-4,·,·,
O=C1C(Cl)=C(N2CCCCC2)C(=O)C(Cl)=C1c1cnc(N2CCCCC2)s1,-26,48*,8,12,-19,11,25,6,
COCCn1c(SCC(=O)NNC(=O)c2cc(Cl)ccc2OC)nnc1-c1ccncc1,35,49*,8,-7,-38,0,36,11,
CCOCCCn1c(SCC(=O)Nc2cc(C(C)(C)C)nn2-c2ccccc2)nc2ccccc2c1=O,18,40*,4,19,10,6,23,8,
CN(C)CCNC(=O)c1ccc(COc2ccc(Cl)cc2Cl)cc1,23,46*,13,2,27,1,5,3,
Fc1cccc(CCN2CCNC[C@H]2Cc2cccc3ccccc23)c1,39,43*,4,-14,10,-8,8,2,
CCN(CC)CCn1c(SCC(=O)Nc2ccc3c(c2)CCC3)nc2ccccc2c1=O,40,51*,11,0,-43,0,7,8,
CCN(c1ccccc1)c1nc(Cl)nc2c1cnn2C,·,·,·,·,9,·,·,·,
O=C(c1ccco1)N1CCN(C(=O)c2cn(-c3ccccc3)nc2-c2ccc(F)cc2)CC1,1,72*,4,-9,23,-8,15,6,
CCNC(=O)c1ccccc1NC(=O)c1cccc(S(=O)(=O)N2CCOCC2)c1,-16,-17,-3,5,9,-6,·,·,
COc1ccc(C(=O)Nc2cc(OC)c(NC(=O)Nc3ccccc3)cc2OC)cc1,·,·,·,·,-14,·,·,·,
CCCCCn1c(N2CCC(Cc3ccccc3)CC2)nc2c1c(=O)[nH]c(=O)n2C,17,46*,-3,18,2,0,32,11,
CN(C)CCN(C(=O)c1cccc2ccccc12)c1nc2cc3c(cc2s1)OCO3,2,52*,-14,2,10,-9,25,6,
Cc1cccc(C)c1-n1nnnc1C1(C)CCC(=O)N1CC(F)(F)F (centres undefined),·,·,·,·,26,·,·,·,
CC(C)(C)NC(=O)C(c1cc2ccccc2o1)n1c(-c2ccc(-c3ccccc3)cc2)nc2ccccc21 (centres undefined),·,·,·,·,-415,·,·,·,
SMILES,UBC13 inh,Apaf1 inhib,SENP7 inh,SENP6 inh,SENP8 block-1,SENP8 block-2,Apaf-1 inh conf,Rh110 interf inh,others
CCc1nc2ccc(C(=O)Nc3ccc4c(c3)OCC(=O)N4)cn2c1N(C)C(=O)C1CCCCC1,·,·,·,·,1,·,·,·,
CC(C)C(C(=O)O)N1C(=O)/C(=C/C=C/c2ccco2)SC1=S (centres undefined),?,46*,-7,-115,15,8,48*,6,Apaf1 inh interf=>100
COCCCC/C(=N\OCCN)c1ccc(C(F)(F)F)cc1,-2,99*!,-8,-26,5,-8,3,-3,
COc1ccc(NC(=O)C2(C)CCCN(C(C)C)C2)cc1F (centres undefined),·,·,·,·,20,·,·,·,
CN(C)c1cccc2c1c(NC(=O)Nc1ccccc1)nn2C,1,82*,12,24,-93,7,6,7,
CC(C)(C)OC[C@H](NC(=O)c1[nH]cnc1C(=O)Nc1ccccc1F)C(=O)OC(C)(C)C,·,·,·,·,9,·,·,·,
CCOC(=O)C1(C)CCCCCN1C(=O)c1ccc(N(C)C)cc1 (centres undefined),·,·,·,·,12,·,·,·,
Cc1ccc(S(=O)(=O)N2CCN(C(=O)CCOc3cc(C)ccc3C)CC2)cc1,15,40*,9,-23,11,-1,24,6,
CCN(CC)CCN(C(=O)c1ccc2c(c1)CCCC2)c1nc2ccc(C)cc2s1,8,51*,-8,15,1,-1,11,7,
CCOC(=O)c1cnn(-c2c(Cc3ccccc3)c(C)nc3c(-c4ccccc4)c(C)nn23)c1N,-8,62*,-4,-11,13,-3,55*,21,Apaf1 inh interf=>100
Cc1cc(SCC(=O)N/N=C/c2ccc(O)c(O)c2O)c(C)cc1Br,-24,49*,3,1,35*,-3,31,8,
CCCc1cn(CC(C)n2c(=O)c3ccccc3n2Cc2cc(C(C)C)no2)nn1 (centres undefined),·,·,·,·,-436,·,·,·,
Cc1[nH]n(-c2ccccc2)c(=O)c1C(C[N+](=O)[O-])c1ccc(Br)cc1 (centres undefined),-42,87*,41,35,88*,25,96*,16,Apaf1 inh interf=>100
